From ChEMBL document CHEMBL1149314, “Synthesis of AZT 5'-triphosphate mimics and their inhibitory effects on HIV-1 reverse transcriptase” (J Med Chem, 2004)

Legend:
[1] = (§1) Stability in fetal calf serum at 500 uM at 37 degC; type: ADME, cell-free, Bos taurus; conditions: cattle, fetal calf serum
Outline: (§2)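 Fetal calf serum at 10% v/v final, with 500 µM nucleotide mimic in 50 mM Tris-HCl pH 7.4 and 0.1 mM MgCl2, at 37 °C. Timed aliquots were quenched in cold methanol, extracted, dried and run on ion-pair reverse-phase HPLC. Half-life came from remaining parent through 48 h, given as >48 h if over 50% remained; unmodified nucleoside triphosphates were positive controls.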

[2] = Stability in CEM cell extract; type: ADME; conditions: human, CEM (CCRF-CEM) cell extract
Outline: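 Clarified lysate of CEM cells (10^7 cells per 100 µL Tris/glycerol/Triton buffer, freeze-thaw lysed) at 50% v/v, with 500 µM nucleotide mimic in 50 mM Tris-HCl pH 7.4 and 0.1 mM MgCl2, at 37 °C. Samples were taken from 0 to 48 h into cold methanol, dried and analysed by ion-pair reverse-phase HPLC. Half-life came from remaining parent, given as >48 h if over 50% remained intact; unmodified NTPs were controls.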

[3] = Inhibition of HIV1 reverse transcriptase; parameters: species or system Human immunodeficiency virus 1
Outline: (§3)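 HIV reverse transcriptase (type B, 66 kDa subunit) at 2 nM with 1 µg/mL primed poly(A) RNA and 5 µM dTTP, in 50 mM Tris-HCl pH 8.1, 6.5 mM MgCl2, 100 mM NaCl and 10 mM DTT. Compounds were tested up to 500 µM final. Reactions were started with enzyme, run 10 min at 37 °C and stopped with EDTA. DNA was read by PicoGreen fluorescence (ex 480/em 538 nm), with no-enzyme or no-dTTP blanks. Percent inhibition was blank-corrected; Ki came from titration fitted to a competitive model.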

[4] = tested on: Human immunodeficiency virus 1; experiment: Inhibition of HIV1 reverse transcriptase at 0.5 uM; outline: as §3
[5] = tested on: Serum; experiment: as §1; type: ADME, cell-free, Bos taurus; conditions: cattle, serum, 500 µM; outline: as §2

Structure (SMILES)	Ki [3] [nM]	also measured
BP(=O)(OC[C@@H]1O[C@H](n2cc(C)c(=O)[nH]c2=O)C[C@H]1N=[N+]=[N-])OP(=O)(O)C(Cl)(Cl)P(=O)(O)O (single isomer, unassigned; diastereomer II)	74	half-life at 500 µM [1]: > 48 h; half-life [2]: > 48 h
BP(=O)(OC[C@@H]1O[C@H](n2cc(C)c(=O)[nH]c2=O)C[C@H]1N=[N+]=[N-])OP(=O)(O)C(F)(F)P(=O)(O)O (single isomer, unassigned; diastereomer I)	9.5	half-life at 500 µM [1]: > 48 h; half-life [2]: > 48 h
BP(=O)(OC[C@@H]1O[C@H](n2cc(C)c(=O)[nH]c2=O)C[C@H]1N=[N+]=[N-])OP(=O)(O)OP(=O)(O)O (single isomer, unassigned; form 2)		half-life at 500 µM [1]: 6 h
CCNP(=O)(O)C(F)(F)P(=O)(O)OP(=O)(O)OC[C@@H]1O[C@H](n2cc(C)c(=O)[nH]c2=O)C[C@H]1N=[N+]=[N-]	415	
Nc1ncnc2c1ncn2[C@@H]1O[C@H](COP(=O)(O)OP(=O)(O)OP(=O)(O)O)[C@@H](O)[C@H]1O [ADENOSINE TRIPHOSPHATE]		half-life at 500 µM [1]: 2 h
Cc1cn([C@@H]2C[C@@H](N=[N+]=[N-])[C@H](COP(=O)(O)OP(=O)(O)C(F)(F)P(=O)(O)N=[N+]=[N-])O2)c(=O)[nH]c1=O		inhibition [4]: 24%
BP(=O)(OC[C@@H]1O[C@H](n2cc(C)c(=O)[nH]c2=O)C[C@H]1N=[N+]=[N-])OP(=O)(O)OP(=O)(O)O (single isomer, unassigned; form 1)	9.6	t1/2 [5]: 6 h
BP(=O)(OC[C@@H]1O[C@H](n2cc(C)c(=O)[nH]c2=O)C[C@H]1N=[N+]=[N-])OP(=O)(O)C(Cl)(Cl)P(=O)(O)O (single isomer, unassigned)	93	t1/2 [5]: 45 h
BP(=O)(OC[C@@H]1O[C@H](n2cc(C)c(=O)[nH]c2=O)C[C@H]1N=[N+]=[N-])OP(=O)(O)C(F)(F)P(=O)(O)O (single isomer, unassigned; diastereomer II)	4560	
COP(=O)(O)C(F)(F)P(=O)(O)OP(=O)(O)OC[C@@H]1O[C@H](n2cc(C)c(=O)[nH]c2=O)C[C@H]1N=[N+]=[N-]	597	
Cc1cn([C@@H]2C[C@@H](N=[N+]=[N-])[C@H](COP(=O)(O)C(F)(F)P(=O)(O)OP(=O)(O)c3ccccc3)O2)c(=O)[nH]c1=O		inhibition [4]: 11.5%
CNP(=O)(O)C(F)(F)P(=O)(O)OP(=O)(O)OC[C@@H]1O[C@H](n2cc(C)c(=O)[nH]c2=O)C[C@H]1N=[N+]=[N-]	124	
Cc1cn([C@@H]2C[C@@H](N=[N+]=[N-])[C@H](COP(=O)(O)OP(=O)(O)C(F)(F)P(=O)(O)O)O2)c(=O)[nH]c1=O	41	
Cc1cn([C@@H]2C[C@@H](N=[N+]=[N-])[C@H](COP(=O)(O)OP(=O)(O)C(F)(F)P(=O)(O)Oc3ccccc3)O2)c(=O)[nH]c1=O	303	
Cc1cn([C@@H]2C[C@@H](N=[N+]=[N-])[C@H](COP(=S)(S)OP(=O)(O)C(F)(F)P(=O)(O)O)O2)c(=O)[nH]c1=O (stereo partly drawn)		inhibition [4]: 19%
BP(=O)(OC[C@@H]1O[C@H](n2cc(C)c(=O)[nH]c2=O)C[C@H]1N=[N+]=[N-])OP(=O)(O)C(F)P(=O)(O)O (single isomer, unassigned; diastereomer IV)		inhibition [4]: 49%
BP(=O)(OC[C@@H]1O[C@H](n2cc(C)c(=O)[nH]c2=O)C[C@H]1N=[N+]=[N-])OP(=O)(O)C(F)P(=O)(O)O (single isomer, unassigned)	27	
Cc1cn([C@@H]2C[C@@H](N=[N+]=[N-])[C@H](COP(=O)(O)OP(=O)(O)C(F)(F)P(=O)(O)Nc3ccccc3)O2)c(=O)[nH]c1=O	254	
Cc1cn([C@H]2C[C@H](N=[N+]=[N-])[C@@H](COP(=O)(O)OP(=O)(O)OP(=O)(O)O)O2)c(=O)[nH]c1=O [ZIDOVUDINE TRIPHOSPHATE]	8.4	half-life at 500 µM [1]: 2 h
Cc1cn([C@H]2C[C@H](O)[C@@H](COP(=O)(O)OP(=O)(O)OP(=O)(O)O)O2)c(=O)[nH]c1=O [DEOXYTHYMIDINE_TRIPHOSPHATE]		half-life at 500 µM [1]: 2 h
Cc1cn([C@@H]2C[C@@H](N=[N+]=[N-])[C@H](COP(=O)(O)OP(=O)(O)C(F)(F)P(N)(=O)O)O2)c(=O)[nH]c1=O	234	
